According to the EternaBench riboswitch data:

System: MS2 coat protein
Experiment: apparent Kd, MS2 coat protein; higher = weaker binding; RNA-MaP array; FMN 200 µM where present
Method in brief: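 The apparent Kd is the median of filtered binding-curve fits, one per cluster, to green signal normalised to red-channel RNA signal and control-cluster median Fmax. The clusters were on Illumina sequencing chips, and stalled E. coli RNA polymerase had transcribed the designs on them. Titration used SNAP-549-labelled MS2 coat protein from 0.7 or 1.5 nM, doubling to 3 µM, without and then with constant ligand, in 100 mM Tris-HCl pH 7.5, 80 mM KCl, 4 mM MgCl2, BSA, DTT, yeast tRNA and Tween-20.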

[1] = designed as: ON switch for flavin mononucleotide, no ligand
[2] = ligand present: flavin mononucleotide, designed as: ON switch for flavin mononucleotide
[3] = designed as: OFF switch for flavin mononucleotide, no ligand
[4] = ligand present: flavin mononucleotide, designed as: OFF switch for flavin mononucleotide

Sequence | apparent Kd [1] | apparent Kd [2] | apparent Kd [3] | apparent Kd [4]
UUGGUUGUCGUAGGAUAUGGAGGAGAUUCCUACAUGAGGAUCACCCAUGUUCGCAUGGAAGAAGGCCAGAAGGACGAUGACCAU | 80.5 nM | 62 nM | – | –
GACUAGUAAGGAUAUCAAGUUCUCCACAUGAGGAUCACCCAUGUCGAUAACCUCUGACAAUGAGAAGGUGCUGACU | – | – | 35.1 nM | 31.9 nM
GCCAUCUCAUGAGGAUAUGCUCCCGUUUCGGGAGCAGAAGGCAUGUCAUAAGACAUGAGGAUCACCCAUGUAGUUAAGAUGGCA | 286 nM | 11.8 nM | – | –
GAUAUAGAGCAGGAUAUCUUAGAUAUGUAAUAAAGAGAAGGGCUCACAUGAGGAUCACCCAUGUGGUCCUAGAU | – | – | 18.5 nM | 113 nM
CAUGUCCUCACAGGAUAUGCACCACUUUGUGGUGCAGAAGGGUGAAUACAUGAGGAUCACCCAUGUGGACAUGAUAUAUUUAAG | 1200 nM | 75.4 nM | – | –
CGGAGACAUGAGGAUCACCCAUGUGAGGAUAUGCAAGCCCGACUGAUCGUUAGCCUAUGUAGAAGGCACGGGUC | – | – | 21.3 nM | 20 nM
CGAACUAAGUAGAAGGCUGUCUUAAAAUAGGACAGAGGAUAUACAUGAGGAUCACCCAUGUACUCCUUUAAUAAGUUCGAAAUA | – | – | 5.22 nM | 6.13 nM
CAGCGAUAGCUAAAGUAUCUAUCAGAGGAUAUUUAUGAAACAUGAGGAUCACCCAUGUGAAACUGGGAGAAGGCUGAUAGAUAG | 11.9 nM | 5.47 nM | – | –
UGGUAACAUGAGGAUCACCCAUGUCAGGAUAUCAGGAAGAGGAGAGGAGAGGAGAAGAUGAGAAGGGACUAUAU | – | – | 27.2 nM | 21.9 nM
UCAGGUGGAGGAUAUACAGCUCGAUCCUGUAAUAAAACGGCACAUGAGGAUCACCCAUGUAGAAGGCCACAAUA | – | – | 25.7 nM | 126 nM
UCGAGUCAUGAGAAGGGCUGAUGUUACAUGAGGAUCACCCAUGUCAUGGGCAGGAUAUCAUUGACACGGCUGUACCUCUCUUAA | 107 nM | 19.3 nM | – | –
AGCUACGUUUCGUAGCAGCUAGGUGAGGAUAUCCUUAACAUGAGGAUCACCCAUGUAUAGCCAUGGGAGAAGGCGCCUAGAAAG | 723 nM | 55.3 nM | – | –
CUUUUGUGAGGAUAUUAGUAGUAAAUAAAUAAAAUUACUAUUGAGAAGGCACAUGAGGAUCACCCAUGUUCCUC | – | – | 31.4 nM | 182 nM
CCCAAACUUGGGCUUGGUGGUGCAUAGGAUAUCCUUGAACAUGAGGAUCACCCAUGUGCAACUGUGGAGAAGGGUGCAGGGCCU | 362 nM | 88.4 nM | – | –
AGUCGGAGCAGAGGAUAUUACAUGAGGAUCACCCAUGUGGAAGAACCAAGCUGGAAACAGCAAUGUAAGAAGGCUGCUCCGACA | – | – | 918 nM | 430 nM
GCUGUAUAUGAGAAGGCGAUCAUGAAACAUGAUCGAGGAUAUCAUGUAAACAUGAGGAUCACCCAUGUAUGGGUAUUAAGCAGC | 280 nM | 46.6 nM | – | –
AGUCGGAGCAGAGGAUAUACAUGAGGAUCACCCAUGUAAUAUGAUCUAGCCUGGAAACAGGCAAUGUAGAAGGCUGCUCCGACA | – | – | 90.3 nM | 709 nM
UAUAUAUAGUAAGGAUAUGUAAUUAUUUUACAAACAGAAGGUACUGACAUGAGGAUCACCCAUGUUUUAGUGUGGGCAUGUAGA | – | – | 47.3 nM | 54.4 nM

Sequence | apparent Kd [1] | apparent Kd [2] | apparent Kd [3] | apparent Kd [4]
GGUCGUCACAUUUACAUGAGGAUCACCCAUGUCGAAAGACAUGAGGAUAUGCUACCUAAUUGGUAGCAGAAGGCAUGGACGACC | 455 nM | 234 nM | – | –
GCCAUCGCAUGAGGAUAUGCUCCCGUUUCGGGAGCAGAAGGCAUGUCACAAGACAUGAGGAUCACCCAUGUAGUUAAGAUGGCA | 194 nM | 8.52 nM | – | –
AAAUUAGUUGUAGGAUAUCGGUCGAACAUCUCACGAGAAGGGCAACAUGAGGAUCACCCAUGUAGGUCGCCUACGUAAGAUCGC | – | – | 5.84 nM | 6.71 nM
GGAUAGGACAGAGGAUAUACGUGCUAGACAUACUAGCAAAAUUUCCUCACAUGAGGAUCACCCAUGUAGAAGGCUGUCCUAUCG | – | – | 18.7 nM | 440 nM
ACAUGAGGAUCACCCAUGUGGACAUAGGAUAUUGGUGGUCAGGCGUGUUAUACAGGAUAGGUCUGCGAGAAGGGUGUGCGUUGC | 84.9 nM | 75 nM | – | –
UGUUACUAGUAAGGAUAUACUUGCGACUAGCUUGUAGAAGGUACAGUCUUUUGUAUAACAUGUUUACAUGAGGAUCACCCAUGU | 9.05 nM | 8.38 nM | – | –
AAACAUGUCCGAGGAUAUCUGGAAAUAUUUCCAAGAGAAGGCGGACAUGAGGAUCACCCAUGUCUCUCCUCAUCAAAUCCAAGU | – | – | 9.36 nM | 73.3 nM
GUCUGGCUAGGAUAUACAGUGUCCACAAGUUAGUUACCCUAACAUGAGGAUCACCCAUGUAGAAGGAGUGAGAA | – | – | 72.9 nM | 308 nM
GUGUACAGAGGAUAUACAUGAGCUAGGAAACUAGCAAACUCACAUGAGGAUCACCCAUGUAGAAGGCUGUACAC | – | – | 264 nM | 54.7 nM
AAGGUGAGUCAAGGAUAUCCGGGCUGAAUGCCAGGAGAAGGUGACAUGAGGAUCACCCAUGUCUCUCCGAGCAUGGUAUUCUCA | – | – | 148 nM | 138 nM
GACUUUUCUGAGGAUAUUGCAUCACCCGAUCUAUAAGAAGGCAGAACAUGAGGAUCACCCAUGUGGGUUUCUAG | – | – | 24.7 nM | 33.6 nM
AUAUUGUGAGGAUAUGAACUUAGUAUCGAAAGAUACUAUGUUCAGAAGGCACAUGAGGAUCACCCAUGUUUCUC | – | – | 81.7 nM | 569 nM
GUGGCUAGUGCAGGAUAUUGGCGCGUGUAGUGUCGAGAAGGGCACAUGAGGAUCACCCAUGUGAUCAAUCACUGCUAAGGCCGC | – | – | 7.04 nM | 7.31 nM
AGUGACUACGUAGGAUAUUAAUUCAUGGACUACAUGAGGAUCACCCAUGUUUAUUUAACAUCAGCUGAGAAGGACGUGGUCACA | 28.1 nM | 10.6 nM | – | –
UGUCGGAGCAGAGGAUAUUACAUGAGGAUCACCCAUGUAUGAACCAAUAGCUGGAAACAGCAAUGUAAGAAGGCUGCUCCGGCA | – | – | 11.8 nM | 186 nM
UAUAGACAUGAGGAUCACCCAUGUAAGGAUAUCGGUACUAAUGGUAUAAUCUACUUAGCGAGAAGGUACAAUGU | – | – | 31 nM | 30.6 nM
AAAAAACAUGAGGAUCACCCAUGUGAGGAUAUCUGUAUCCAAAAGGAAGUGUAGGAUCAGAGAAGGCACUAGGA | – | – | 68.1 nM | 123 nM
CAGCUGAAAGUCAGGAUAUCUAGAGCCUCGGCUCUAGAGAAGGGACAUGAGGAUCACCCAUGUCACUCCAGCUG | – | – | 18.4 nM | 20 nM
